ChEMBL document CHEMBL2146441, “2,6-Disubstituted imidazo[2,1-b][1,3,4]thiadiazoles: search for anticancer agents” (2012)

What was measured:
Assay type in all cases: functional
786-0 = test: Growth inhibition of human 786-0 cells after 48 hrs by SRB assay; settings: 786-0, 48 h
How it was run: (§1)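 Same 48 h NCI-60 five-dose SRB protocol. Adherent lines were fixed with cold TCA at 10% final; suspension lines such as CCRF-CEM were fixed with 16% final TCA. Stain was 0.4% SRB in 1% acetic acid for 10 min, solubilized in 10 mM Tris base and read at 515 nm. GI50 came from log concentration–growth curves, solving [(Ti−Tz)/(C−Tz)]×100 = 50.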

KM12 = test: Cytotoxicity against human KM12 cells assessed as cell growth at 10^-8 M after 48 hrs by SRB assay; settings: KM12, 48 h, read-out: Activity
CAKI-1 = test: Cytotoxicity against human Caki1 cells assessed as cell growth at 10^-6 M after 48 hrs by SRB assay; settings: CAKI-1, 48 h, read-out: Activity
How it was run: (§2)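 NCI-60 screen: lines kept in RPMI 1640 with 5% FBS, seeded at 5000–40,000 cells/well by doubling time, preincubated 24 h at 37 °C in 5% CO2. Time-zero plates TCA-fixed at drug addition. DMSO stocks diluted in medium, 48 h exposure. Fixation in cold TCA (final 10% adherent, 16% suspension), 0.4% SRB stain, solubilised in 10 mM Tris base, A515. Percent growth computed against control and time-zero.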

UACC-62 = test: Cytotoxicity against human UACC62 cells assessed as cell growth at 10^-5 M after 48 hrs by SRB assay; settings: UACC-62, 48 h, read-out: Activity
SF-539 = test: Cytotoxicity against human SF539 cells assessed as cell growth at 10^-7 M after 48 hrs by SRB assay; settings: SF-539, 48 h, read-out: Activity
ACHN = test: Cytotoxicity against human ACHN cells assessed as cell growth at 10^-6 M after 48 hrs by SRB assay; settings: read-out: Activity; how it was run: as §2
SW-620 = test: Growth inhibition of human SW620 cells after 48 hrs by SRB assay; settings: SW-620, 48 h; for CC50: read-out: LC50 (the source's name)
How it was run: (§3)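 Adherent NCI-60 lines grown in RPMI 1640 with 5% FBS, seeded at 5000–40,000 cells/well, and preincubated 24 h at 37 °C, 5% CO2. Compound, stocked in DMSO, given either once at 10^-5 M or at five 10-fold dilutions for 48 h. Cells fixed with cold TCA (final 10%), stained with 0.4% SRB, and read at 515 nm. GI50 taken as 50% reduction in net protein increase versus time-zero and control plates.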

Malme-3M [1] = test: Cytotoxicity against human MALME-3M cells assessed as cell growth at 10^-7 M after 48 hrs by SRB assay; settings: read-out: Activity
MDA-MB-231 = test: Cytotoxicity against human MDA-MB-231 cells assessed as cell growth at 10^-6 M after 48 hrs by SRB assay; settings: MDA-MB-231, 48 h, read-out: Activity
SK-OV-3 = test: Cytotoxicity against human SKOV3 cells assessed as cell growth at 10^-5 M after 48 hrs by SRB assay; settings: SK-OV-3, 48 h, read-out: Activity
NCI-H322M = test: Growth inhibition of human NCI-H322M cells after 48 hrs by SRB assay; settings: for CC50: read-out: LC50 (the source's name); how it was run: as §3
IGROV-1 = test: Cytotoxicity against human IGROV1 cells assessed as cell growth at 10^-5 M after 48 hrs by SRB assay; settings: IGROV-1, 48 h, read-out: Activity
How it was run: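 NCI-60 five-dose screen. Cells were grown in RPMI 1640 with 5% FBS and seeded at 5000–40,000 cells/well according to doubling time. They were pre-incubated 24 h at 37 °C in 5% CO₂, and time-zero (Tz) plates were TCA-fixed at drug addition. Five 10-fold dilutions of DMSO stock were applied for 48 h. Read-out was SRB staining, 515 nm absorbance, with percent growth calculated versus Tz and untreated control.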

SF-268 [2] = test: Cytotoxicity against human SF268 cells assessed as cell growth at 10^-7 M after 48 hrs by SRB assay; settings: SF-268, 48 h, read-out: Activity
MOLT-4 = test: Cytotoxicity against human MOLT4 cells assessed as cell growth at 10^-7 M after 48 hrs by SRB assay; settings: MOLT-4, 48 h, read-out: Activity
MDA-MB-468 = test: Cytotoxicity against human MDA-MB-468 cells assessed as cell growth at 10^-5 M after 48 hrs by SRB assay; settings: MDA-MB-468, 48 h, read-out: Activity
OVCAR-5 = test: Cytotoxicity against human OVCAR5 cells assessed as cell growth at 10^-6 M after 48 hrs by SRB assay; settings: OVCAR-5, 48 h, read-out: Activity
NCI-H522 = test: Cytotoxicity against human NCI-H522 cells assessed as cell growth at 10^-7 M after 48 hrs by SRB assay; settings: NCI-H522, 48 h, read-out: Activity
MDA-MB-435 = test: Cytotoxicity against human MDA-MB-435 cells assessed as cell growth at 10^-5 M after 48 hrs by SRB assay; settings: MDA-MB-435, 48 h, read-out: Activity
SNB-19 = test: Growth inhibition of human SNB19 cells after 48 hrs by SRB assay; settings: SNB-19, 48 h; for CC50: read-out: LC50 (the source's name); how it was run: as §3
LOX IMVI = test: Cytotoxicity against human LOXIMVI cells assessed as cell growth at 10^-5 M after 48 hrs by SRB assay; settings: read-out: Activity
COLO = test: Cytotoxicity against human COLO […] cells assessed as cell growth at 10^-7 M after 48 hrs by SRB assay; settings: read-out: Activity; how it was run: as §2
[3] = Cytotoxicity against human […] cells assessed as cell growth at 10^-8 M after 48 hrs by SRB assay; settings: 48 h, read-out: Activity
Malme-3M [4] = test: Cytotoxicity against human MALME-3M cells assessed as cell growth at 10^-5 M after 48 hrs by SRB assay; settings: read-out: Activity
SF-268 [5] = test: Cytotoxicity against human SF268 cells assessed as cell growth at 10^-4 M after 48 hrs by SRB assay; settings: SF-268, 48 h, read-out: Activity
NCI-H460 = test: Cytotoxicity against human NCI-H460 cells assessed as cell growth at 10^-4 M after 48 hrs by SRB assay; settings: NCI-H460, 48 h, read-out: Activity
HOP-92 = test: Growth inhibition of human HOP92 cells after 48 hrs by SRB assay; settings: HOP-92, 48 h; for CC50: read-out: LC50 (the source's name); how it was run: as §3
M14 = test: Cytotoxicity against human M14 cells assessed as cell growth at 10^-7 M after 48 hrs by SRB assay; settings: M14, 48 h, read-out: Activity
DU-145 = test: Growth inhibition of human DU145 cells after 48 hrs by SRB assay; settings: DU-145, 48 h; how it was run: as §1

| Compound | GI50 (786-0) | TGI (786-0) | growth at 0.01 µM (KM12) | growth at 1 µM (CAKI-1) | growth at 10 µM (UACC-62) | growth at 0.1 µM (SF-539) | growth at 1 µM (ACHN) | GI50 (SW-620) | TGI (SW-620) | CC50 (SW-620) | growth at 0.1 µM (Malme-3M [1]) | growth at 1 µM (MDA-MB-231) | growth at 10 µM (SK-OV-3) | GI50 (NCI-H322M) | TGI (NCI-H322M) | CC50 (NCI-H322M) | growth at 10 µM (IGROV-1) | growth at 0.1 µM (SF-268 [2]) | growth at 0.1 µM (MOLT-4) | growth at 10 µM (MDA-MB-468) | other results |
| --- | --- | --- | --- | --- | --- | --- | --- | --- | --- | --- | --- | --- | --- | --- | --- | --- | --- | --- | --- | --- | --- |
| COc1ccc(-c2nn3cc(-c4ccc(O)cc4O)nc3s2)cc1 | 1.72 µM | 3.43 µM | 98% | 69% | 24% | 101% | 100% | 3.96 µM | > 100 µM | > 100 µM | 90% | 66% | -67% | 3.23 µM | > 100 µM | > 100 µM | 9% | 96% | 89% | 9% | growth at 1 µM (OVCAR-5): 84%; growth at 0.1 µM (NCI-H522): 84%; growth at 10 µM (MDA-MB-435): 14%; GI50 (SNB-19): 3.57 µM; TGI (SNB-19): > 100 µM; CC50 (SNB-19): > 100 µM; growth at 10 µM (LOX IMVI): 4%; growth at 0.1 µM (COLO): 106%; growth at 0.01 µM [3]: 100%; growth at 10 µM (Malme-3M [4]): -30%; growth at 100 µM (SF-268 [5]): -8%; growth at 100 µM (NCI-H460): 2%; GI50 (HOP-92): 0.231 µM; TGI (HOP-92): 2.68 µM; CC50 (HOP-92): > 100 µM; growth at 0.1 µM (M14): 96%; GI50 (DU-145): 4.37 µM; LC50 (lethal concentration 50) (DU-145): > 100 µM; TGI (DU-145): > 100 µM |
| COc1ccc(-c2nn3cc(-c4cccc(N)c4)nc3s2)cc1 | 4.7 µM | 15.9 µM | 98% | 46% | 26% | 100% | 93% | 6.08 µM | 76.6 µM | > 100 µM | 97% | 61% | 2% | 7.15 µM | 87.2 µM | > 100 µM | 20% | 101% | 100% | -2% | LC50 (786-0): 42.9 µM; growth at 1 µM (OVCAR-5): 90%; growth at 0.1 µM (NCI-H522): 83%; growth at 10 µM (MDA-MB-435): 11%; GI50 (SNB-19): 12.4 µM; TGI (SNB-19): > 100 µM; CC50 (SNB-19): > 100 µM; growth at 10 µM (LOX IMVI): 26%; growth at 0.1 µM (COLO): 101%; growth at 0.01 µM [3]: 96%; growth at 10 µM (Malme-3M [4]): -16%; growth at 100 µM (SF-268 [5]): -34%; growth at 100 µM (NCI-H460): -31%; GI50 (HOP-92): 0.114 µM; TGI (HOP-92): 0.989 µM; CC50 (HOP-92): 87.2 µM; growth at 0.1 µM (M14): 101%; GI50 (DU-145): 6.79 µM; LC50 (lethal concentration 50) (DU-145): > 100 µM; TGI (DU-145): 31.7 µM |
